# Measured values of several laboratories.
# Lines come from different studies, so protocols differ.
Compound,assay,system,setting,quantity,value
C[C@]12CC[C@H](n3ccnc3)CC1=CC[C@@H]1[C@@H]2CC[C@]2(C)C(n3cnc4ccccc43)=CC[C@@H]12.Cl.Cl,,"male CD-1 mouse, plasma","intravenous, 1 mg/kg",half-life,17.5 h
Nc1nc(-c2ccccc2)nc2[nH]nc(Nc3ccc(C(F)(F)F)cc3)c12,,"mouse, plasma","oral, 100 mg/kg, 6 h",concentration,802 ng/mL
CCN(CC)CCCC[C@H](NC(=O)[C@H](CC(C)C)NC(=O)[C@H](C)NC(=O)[C@H](Cc1ccccc1)NC(=O)c1ccc(C(C)(C)C)cc1)C(=O)N[C@@H](CO)C(=O)OC,,"male Swiss mouse, blood","intravenous, 3 mg/kg",half-life,0.09 h
CN[C@H](CC(C)C)C(=O)N[C@H]1C(=O)N[C@@H](CC(N)=O)C(=O)N[C@H]2C(=O)NC3C(=O)N[C@H](C(=O)N[C@H](C(=O)NCCC[N+](C)(C)C)c4cc(O)cc(O)c4-c4cc3ccc4O)[C@H](O)c3ccc(c(Cl)c3)Oc3cc2cc(c3OC2OC(CO)C(O)[C@H](O)[C@@H]2O[C@H]2CC(C)(NCc3ccc(-c4ccc(Cl)cc4)cc3)[C@H](O)[C@H](C)O2)Oc2ccc(cc2Cl)[C@H]1O (some centres unmarked),,"mouse, plasma","intravenous, 10 mg/kg",half-life,7 h
O=C(NCCCCCn1ccc2ccc(F)cc21)Oc1ccc(C(=O)O)cc1,HPLC,,,chromatographic logP,2.8
N[C@@H](Cc1ccccc1)C(=O)N1C/C(=C\c2ccc(Cl)c(Cl)c2)C(=O)/C(=C/c2ccc(Cl)c(Cl)c2)C1,,"mouse, plasma","oral, 20 mg/kg",half-life,2.6 h
O=C(NCCCCCn1ccc2ccc(F)cc21)Oc1ccc(F)cc1,HPLC,,,chromatographic logP,4.2
N=c1c2c(-c3ccccc3)c(-c3ccccc3)n(Cc3ccccc3)c2ncn1[C@H]1CC[C@H](O)CC1,,"female minipig, plasma","oral, 2.5 mg/kg, single dose",half-life,98.4 h
O=C(NCCCCCn1ccc2ccc(F)cc21)Oc1cccc2[nH]ccc12,HPLC,,,chromatographic logP,3.5
NCC(=O)Nc1ccc(-n2nc(C(F)(F)F)cc2-c2ccc3c(ccc4ccccc43)c2)cc1,,"mouse, plasma","oral, 80 mg/kg, single dose",half-life,22 h
NC(=O)c1cccc(-c2cccc(OC(=O)NC3CCCCC3)c2)c1,HPLC,,,chromatographic logP,2
Cc1cc(C)nc(Nc2ncc(C(=O)NCCc3c(C)[nH]c4ccccc34)cn2)c1,metabolic stability,"dog, liver microsomes",1 µM,microsomal CLint,72 µL/min/mg
C[C@]12CC[C@H](O)CC1=CC[C@@H]1[C@@H]2CC[C@]2(C)C(n3cnc4ccccc43)=CC[C@@H]12.Cl,,"mouse, plasma","intravenous, 1 mg/kg",half-life,1.02 h
CC[C@H]1CN2CC[C@H]1C[C@@H]2[C@@H](O)c1ccnc2ccc(OC)cc12,,water,,logP,3.43
CC(C)[C@H]1C(=O)N[C@@H](CCCN=C(N)N)C(=O)NCC(=O)N[C@@H](CC(=O)O)C(=O)N[C@H](Cc2ccccc2)C(=O)N1C,,,,logP,-2
C=C[C@H]1C[N@@]2CC[C@H]1C[C@@H]2[C@@H](O)c1ccnc2ccccc12,,water,,logP,2.82
N#Cc1ccccc1OC(=O)NCCCCCn1ccc2ccc(F)cc21,HPLC,,,chromatographic logP,3.9
